According to ChEMBL document CHEMBL1629527, “In vitro antifungal activities of bis(alkylpyridinium)alkane compounds against pathogenic yeasts and molds” (Antimicrob Agents Chemother, 2010):
Values after ≈ are worked out from the molar mass of the structure shown.

Key:
Clavispora lusitaniae = experiment: Antifungal activity against Candida lusitaniae after 24 to 72 hrs by broth microdilution method; type: functional
In short: (§1)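 Broth microdilution MIC per CLSI M27-A3 (yeasts) or M38-A2 (molds). RPMI 1640 with L-glutamine, without bicarbonate, buffered to pH 7.0 with 0.165 M MOPS. Final test range for the compounds was 0.175–87.5 μM. Incubation at 35°C with visual reading at 24–72 h. MIC was the lowest concentration giving 100% inhibition versus the growth control (azoles 50% or 100%, by organism). Each isolate was run in duplicate in two independent experiments.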

Candida parapsilosis = experiment: Antifungal activity against Candida parapsilosis after 24 to 72 hrs by broth microdilution method; type: functional; details: Lodderomyces parapsilosis; in short: as §1
Nakaseomyces glabratus = experiment: Antifungal activity against Candida glabrata after 24 to 72 hrs by broth microdilution method; type: functional; in short: as §1
Candida tropicalis = experiment: Antifungal activity against Candida tropicalis after 24 to 72 hrs by broth microdilution method; type: functional; in short: as §1
[1] = test system: Cryptococcus gattii species complex; experiment: Antifungal activity against Cryptococcus gattii after 24 to 72 hrs by broth microdilution method; type: functional, Cryptococcus bacillisporus; in short: as §1
[2] = test system: Meyerozyma guilliermondii; experiment: Antifungal activity against Candida guilliermondii after 24 to 72 hrs by broth microdilution method; type: functional; in short: as §1
Pichia kudriavzevii = experiment: Antifungal activity against Candida krusei after 24 to 72 hrs by broth microdilution method; type: functional; in short: as §1
Candida dubliniensis = experiment: Antifungal activity against Candida dubliniensis after 24 to 72 hrs by broth microdilution method; type: functional; in short: as §1
Candida albicans = experiment: Antifungal activity against Candida albicans after 24 to 72 hrs by broth microdilution method; type: functional
In short: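 CLSI M27-A3 broth microdilution for yeasts in RPMI 1640 with L-glutamine and no bicarbonate, buffered with 0.165 M MOPS to pH 7.0. Compounds were dissolved in water and tested at 0.175–87.5 μM final, 35°C. MIC was read visually at 24–72 h as 100% inhibition versus growth control. For MFC, 30 μl from clear wells went onto SDA at 35°C for 48–72 h, reading the lowest concentration without colonies. Duplicates, two independent runs.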

Cryptococcus neoformans = experiment: Antifungal activity against Cryptococcus neoformans after 24 to 72 hrs by broth microdilution method; type: functional; in short: as §1

Structure (SMILES)	MIC (Clavispora lusitaniae)	MIC50 (Clavispora lusitaniae)	MIC90 (Clavispora lusitaniae)	MIC (Candida parapsilosis)	MIC50 (Candida parapsilosis)	MIC90 (Candida parapsilosis)	MIC (Nakaseomyces glabratus)	MIC50 (Nakaseomyces glabratus)	MIC90 (Nakaseomyces glabratus)	MIC (Candida tropicalis)	MIC50 (Candida tropicalis)	MIC90 (Candida tropicalis)	MIC [1]	MIC50 [1]	MIC90 [1]	MIC [2]	MIC50 [2]	MIC90 [2]	MIC (Pichia kudriavzevii)	MIC50 (Pichia kudriavzevii)	other results
C[C@@H](c1ncncc1F)[C@](O)(Cn1cncn1)c1ccc(F)cc1F [VORICONAZOLE]	0.02 µg/mL (≈ 0.0573 µM)	0.03 µg/mL (≈ 0.0859 µM)	0.16 µg/mL (≈ 0.458 µM)	0.043 µg/mL (≈ 0.123 µM)	0.06 µg/mL (≈ 0.172 µM)	0.06 µg/mL (≈ 0.172 µM)	0.41 µg/mL (≈ 1.17 µM)	0.25 µg/mL (≈ 0.716 µM)	4 µg/mL (≈ 11.5 µM)	0.07 µg/mL (≈ 0.2 µM)	0.125 µg/mL (≈ 0.358 µM)	0.25 µg/mL (≈ 0.716 µM)	0.05 µg/mL (≈ 0.143 µM)	0.06 µg/mL (≈ 0.172 µM)	0.06 µg/mL (≈ 0.172 µM)	0.124 µg/mL (≈ 0.355 µM)	0.125 µg/mL (≈ 0.358 µM)	0.25 µg/mL (≈ 0.716 µM)	0.41 µg/mL (≈ 1.17 µM)	0.25 µg/mL (≈ 0.716 µM)	MIC90 (Pichia kudriavzevii): 1 µg/mL (≈ 2.86 µM); MIC (Candida dubliniensis): 0.011 µg/mL (≈ 0.0315 µM); MIC50 (Candida dubliniensis): 0.008 µg/mL (≈ 0.0229 µM); MIC90 (Candida dubliniensis): 0.016 µg/mL (≈ 0.0458 µM); MIC (Candida albicans): 0.04 µg/mL (≈ 0.115 µM); MIC50 (Candida albicans): 0.01 µg/mL (≈ 0.0286 µM); MIC90 (Candida albicans): 0.17 µg/mL (≈ 0.487 µM); MIC (Cryptococcus neoformans): 0.04 µg/mL (≈ 0.115 µM); MIC50 (Cryptococcus neoformans): 0.03 µg/mL (≈ 0.0859 µM); MIC90 (Cryptococcus neoformans): 0.125 µg/mL (≈ 0.358 µM)
C[C@@H]1[C@H](O)[C@@H](C)/C=C/C=C/C=C/C=C/C=C/C=C/C=C/[C@H](O[C@@H]2O[C@H](C)[C@@H](O)[C@H](N)[C@@H]2O)C[C@@H]2O[C@](O)(C[C@@H](O)C[C@@H](O)[C@H](O)CC[C@@H](O)C[C@@H](O)CC(=O)O[C@H]1C)C[C@H](O)[C@H]2C(=O)O [AMPHOTERICIN B]	0.12 µg/mL (≈ 0.13 µM)	0.125 µg/mL (≈ 0.135 µM)	0.25 µg/mL (≈ 0.271 µM)	0.28 µg/mL (≈ 0.303 µM)	0.25 µg/mL (≈ 0.271 µM)	0.5 µg/mL (≈ 0.541 µM)	0.18 µg/mL (≈ 0.195 µM)	0.125 µg/mL (≈ 0.135 µM)	0.25 µg/mL (≈ 0.271 µM)	0.22 µg/mL (≈ 0.238 µM)	0.25 µg/mL (≈ 0.271 µM)	0.5 µg/mL (≈ 0.541 µM)	0.19 µg/mL (≈ 0.206 µM)	0.25 µg/mL (≈ 0.271 µM)	0.25 µg/mL (≈ 0.271 µM)	0.15 µg/mL (≈ 0.162 µM)	0.125 µg/mL (≈ 0.135 µM)	0.25 µg/mL (≈ 0.271 µM)	0.22 µg/mL (≈ 0.238 µM)	0.25 µg/mL (≈ 0.271 µM)	MIC90 (Pichia kudriavzevii): 0.5 µg/mL (≈ 0.541 µM); MIC (Candida dubliniensis): 0.1 µg/mL (≈ 0.108 µM); MIC50 (Candida dubliniensis): 0.125 µg/mL (≈ 0.135 µM); MIC90 (Candida dubliniensis): 0.125 µg/mL (≈ 0.135 µM); MIC (Candida albicans): 0.2 µg/mL (≈ 0.216 µM); MIC50 (Candida albicans): 0.25 µg/mL (≈ 0.271 µM); MIC90 (Candida albicans): 0.5 µg/mL (≈ 0.541 µM); MIC (Cryptococcus neoformans): 0.19 µg/mL (≈ 0.206 µM); MIC50 (Cryptococcus neoformans): 0.25 µg/mL (≈ 0.271 µM); MIC90 (Cryptococcus neoformans): 0.5 µg/mL (≈ 0.541 µM)
CC[C@H](C)C[C@H](C)CCCCCCCCC(=O)N[C@H]1C[C@@H](O)[C@@H](NCCN)NC(=O)[C@@H]2[C@@H](O)CCN2C(=O)[C@H]([C@H](O)CCN)NC(=O)[C@H]([C@H](O)[C@@H](O)c2ccc(O)cc2)NC(=O)[C@@H]2C[C@@H](O)CN2C(=O)[C@H]([C@@H](C)O)NC1=O [CASPOFUNGIN]	0.54 µg/mL (≈ 0.494 µM)	0.5 µg/mL (≈ 0.457 µM)	1 µg/mL (≈ 0.915 µM)	0.66 µg/mL (≈ 0.604 µM)	0.5 µg/mL (≈ 0.457 µM)	1 µg/mL (≈ 0.915 µM)	0.19 µg/mL (≈ 0.174 µM)	0.125 µg/mL (≈ 0.114 µM)	0.25 µg/mL (≈ 0.229 µM)	0.14 µg/mL (≈ 0.128 µM)	0.125 µg/mL (≈ 0.114 µM)	0.25 µg/mL (≈ 0.229 µM)	8 µg/mL (≈ 7.32 µM)	8 µg/mL (≈ 7.32 µM)	8 µg/mL (≈ 7.32 µM)	1.15 µg/mL (≈ 1.05 µM)	1 µg/mL (≈ 0.915 µM)	2 µg/mL (≈ 1.83 µM)	0.31 µg/mL (≈ 0.284 µM)	0.25 µg/mL (≈ 0.229 µM)	MIC90 (Pichia kudriavzevii): 0.5 µg/mL (≈ 0.457 µM); MIC (Candida dubliniensis): 0.07 µg/mL (≈ 0.064 µM); MIC50 (Candida dubliniensis): 0.06 µg/mL (≈ 0.0549 µM); MIC90 (Candida dubliniensis): 0.125 µg/mL (≈ 0.114 µM); MIC (Candida albicans): 0.12 µg/mL (≈ 0.11 µM); MIC50 (Candida albicans): 0.14 µg/mL (≈ 0.128 µM); MIC90 (Candida albicans): 0.27 µg/mL (≈ 0.247 µM); MIC (Cryptococcus neoformans): 8 µg/mL (≈ 7.32 µM); MIC50 (Cryptococcus neoformans): 8 µg/mL (≈ 7.32 µM); MIC90 (Cryptococcus neoformans): 8 µg/mL (≈ 7.32 µM)
